Results: paper PMC4266334 (Journal of Medicinal Chemistry, 2014)

How the values were obtained:
leukemia Jurkat-T = assay: MTT toxicity assay, Jurkat; assay type: cell-based, human; conditions: read-out: IC50 Jurkat, 24 h incubation, mean ± SD (n = 4)
Method in brief: (§1)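 Cells were seeded at 5 × 10^4/well for Jurkat or 10^4/well for adherent lines, which attached 24 h. Test compound was added at several concentrations in triplicate for 24 h at 37 °C, 5% CO2, and read by modified MTT reduction.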

lung A549 = assay: MTT toxicity assay, A549; assay type: cell-based, human; conditions: read-out: IC50 A549, 24 h incubation, mean ± SD (n = 4)
Method in brief: (§2)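 Adherent cells (10^4/well) attached for 24 h, then test compound was added at several concentrations in triplicate for 24 h at 37 °C, 5% CO2. Proliferation was read by a modified MTT-reduction method.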

prostate DU-145 = assay: MTT toxicity assay, DU-145; assay type: cell-based, human; conditions: read-out: IC50 DU-145, 24 h incubation, mean ± SD (n = 4)
Method in brief: as §1

pancreas MiaPaca2 = assay: MTT toxicity assay, MiaPaca2; assay type: cell-based, human; conditions: read-out: IC50 MiaPaca2, 24 h incubation, mean ± SD (n = 4)
Method in brief: as §1

[1] = system: triple negative breast MDA-MB-231; assay: MTT toxicity assay, MDA-MB-231; assay type: cell-based, human; conditions: read-out: IC50 MDA-MB-231, 24 h incubation, mean ± SD (n = 4)
[2] = system: nontumorigenic human embryonic kidney cells HEK293T; assay: MTT toxicity assay, HEK-293T; assay type: cell-based; conditions: read-out: IC50 HEK-293T, 24 h incubation, mean ± SD (n = 4)
Method in brief: as §2

[3] = system: human renal proximal tubular cells (RPTC); assay: XTT assay for RPTC cells; assay type: cell-based; conditions: read-out: IC50 RPTC; XTT assay 24 h
Method in brief: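 Primary human renal proximal tubular cells were grown in RenaLife medium (0.5% FBS, growth factors) at 37 °C, 5% CO2. They were seeded at 5 × 10^3/well and grown 24 h. Test compound from fresh aqueous stock was given at 0.1–200 μM final for 24 h. XTT absorbance was read at 450 nm and survival calculated against untreated cells. IC50 is mean ± SE of at least two experiments in triplicate.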

plasmid (pBR322) DNA = assay: Electrophoresis mobility shift assay; assay type: binding; conditions: 37 °C, 20 h, Tris/HCl buffer, up to drug/DNA ratio 2.0
Method in brief: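 pBR322 DNA (20 μg/mL) in 5 mM Tris/HCl, 50 mM NaClO4, pH 7.39 was incubated with test compound at 0.25–2.0 metal complex:DNA bp. Incubation was 37 °C, 20 h, in the dark, with free DNA and cisplatin-DNA controls. Samples ran on 1% agarose in TAE for 1.5 h at 80 V and were stained 30 min with GelRed.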

N.N.[Cl][Pt][Cl] [cisplatin]
IC50 (leukemia Jurkat-T): 10.8 ± 1.2 µM | IC50 (lung A549): 114 ± 9.1 µM | IC50 (prostate DU-145): 112 ± 33 µM | IC50 (pancreas MiaPaca2): 76.5 ± 7.4 µM | IC50 [1]: 131 ± 18 µM | IC50 [2]: 69 ± 6.7 µM | IC50 [3]: 46.4 ± 2.46 µM | effect on electrophoretic mobility of plasmid pBR322 (plasmid (pBR322) DNA): both increase and decrease the mobility of the OC and the CCC forms
